# According to ChEMBL document CHEMBL1156261, “Evaluation of substituted N,N'-diarylsulfonamides as activators of the tumor cell specific M2 isoform of pyruvate kinase” (J Med Chem, 2010):
# Active and inactive are the calls of the source. How the calls were made is not given here.
# Molecular target: Pyruvate kinase PKLR (Homo sapiens) (UniProt P30613)
# Assay: Activation of PKL assessed as ATP product formation by luminescent pyruvate kinase-luciferase coupled assay relative to control
# Parameters: concentration or dose not given beside the values
# Outline: (§1)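 Luciferase-coupled ATP production assay run as for PKM2: imidazole pH 7.2 buffer with KCl, MgCl2, Tween 20 and BSA, 0.1 mM ADP, 0.5 mM PEP, 1 h at r.t., Kinase-Glo luminescence. Enzyme final concentrations were PKM1 1 nM, PKL 0.1 nM, PKR 0.1 nM. % activation normalized to DMSO (neutral) and no-enzyme controls.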
# Pyruvate kinase PKLR (Homo sapiens), sequence (P30613 whole entry, looked up): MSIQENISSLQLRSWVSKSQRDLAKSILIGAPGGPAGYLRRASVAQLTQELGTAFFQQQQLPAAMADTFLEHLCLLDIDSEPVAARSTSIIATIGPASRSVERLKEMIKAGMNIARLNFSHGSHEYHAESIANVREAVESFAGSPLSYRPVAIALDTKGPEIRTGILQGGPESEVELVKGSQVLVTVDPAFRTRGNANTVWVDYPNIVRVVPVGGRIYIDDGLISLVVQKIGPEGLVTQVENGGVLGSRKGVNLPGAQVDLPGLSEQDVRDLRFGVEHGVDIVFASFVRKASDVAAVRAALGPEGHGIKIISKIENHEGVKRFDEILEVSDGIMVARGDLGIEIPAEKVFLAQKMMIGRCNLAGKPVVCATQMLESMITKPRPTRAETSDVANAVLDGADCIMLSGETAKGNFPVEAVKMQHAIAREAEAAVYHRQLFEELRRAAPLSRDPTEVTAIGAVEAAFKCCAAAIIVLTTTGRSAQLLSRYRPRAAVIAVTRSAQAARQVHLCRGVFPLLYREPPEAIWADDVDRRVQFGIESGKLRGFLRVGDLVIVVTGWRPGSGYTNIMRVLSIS
row,Structure (SMILES),Activity [%]
1,O=C1CN(S(=O)(=O)c2ccc3c(c2)OCCO3)CCN1S(=O)(=O)c1c(F)cccc1F,< 30
2,O=S(=O)(c1c(F)cccc1F)N1CCN(S(=O)(=O)c2c(F)cccc2F)CC1,< 30
3,O=S(=O)(c1cccc(C(F)(F)F)c1)N1CCN(S(=O)(=O)c2ccc3c(c2)OCCO3)CC1,< 30
4,CC1(C)CCc2cc(S(=O)(=O)N3CCN(S(=O)(=O)c4c(F)cccc4F)CC3)ccc2O1,< 30
5,O=S(=O)(c1ccc(Cl)cc1)N1CCN(S(=O)(=O)c2ccc3c(c2)OCCO3)CC1,< 30
6,COc1ccc(S(=O)(=O)N2CCN(S(=O)(=O)c3c(F)cccc3F)CC2)cc1,< 30
7,O=S(=O)(c1ccc2c(c1)OCCO2)N1CCN(S(=O)(=O)c2ccccn2)CC1,< 30
8,O=S(=O)(c1ccccc1)N1CCN(S(=O)(=O)c2ccc3c(c2)OCCO3)CC1,< 30

# Molecular target: Pyruvate kinase PKLR (Homo sapiens) (UniProt P30613)
# Assay: Activation of PKR assessed as pyruvate formation by fluorescent pyruvate kinase-lactate dehydrogenase coupled assay relative to control
# Parameters: concentration or dose not given beside the values
row,Structure (SMILES),Activity [%]
1,O=C1CN(S(=O)(=O)c2ccc3c(c2)OCCO3)CCN1S(=O)(=O)c1c(F)cccc1F,< 30
2,O=S(=O)(c1c(F)cccc1F)N1CCN(S(=O)(=O)c2c(F)cccc2F)CC1,< 30
3,O=S(=O)(c1cccc(C(F)(F)F)c1)N1CCN(S(=O)(=O)c2ccc3c(c2)OCCO3)CC1,< 30
4,CC1(C)CCc2cc(S(=O)(=O)N3CCN(S(=O)(=O)c4c(F)cccc4F)CC3)ccc2O1,< 30
5,O=S(=O)(c1ccc(Cl)cc1)N1CCN(S(=O)(=O)c2ccc3c(c2)OCCO3)CC1,< 30
6,COc1ccc(S(=O)(=O)N2CCN(S(=O)(=O)c3c(F)cccc3F)CC2)cc1,< 30
7,O=S(=O)(c1ccc2c(c1)OCCO2)N1CCN(S(=O)(=O)c2ccccn2)CC1,< 30
8,O=S(=O)(c1ccccc1)N1CCN(S(=O)(=O)c2ccc3c(c2)OCCO3)CC1,< 30

# Molecular target: T1, Pyruvate kinase PKM (Homo sapiens, UniProt P14618)
# T1 sequence (P14618 2-531 limits assumed): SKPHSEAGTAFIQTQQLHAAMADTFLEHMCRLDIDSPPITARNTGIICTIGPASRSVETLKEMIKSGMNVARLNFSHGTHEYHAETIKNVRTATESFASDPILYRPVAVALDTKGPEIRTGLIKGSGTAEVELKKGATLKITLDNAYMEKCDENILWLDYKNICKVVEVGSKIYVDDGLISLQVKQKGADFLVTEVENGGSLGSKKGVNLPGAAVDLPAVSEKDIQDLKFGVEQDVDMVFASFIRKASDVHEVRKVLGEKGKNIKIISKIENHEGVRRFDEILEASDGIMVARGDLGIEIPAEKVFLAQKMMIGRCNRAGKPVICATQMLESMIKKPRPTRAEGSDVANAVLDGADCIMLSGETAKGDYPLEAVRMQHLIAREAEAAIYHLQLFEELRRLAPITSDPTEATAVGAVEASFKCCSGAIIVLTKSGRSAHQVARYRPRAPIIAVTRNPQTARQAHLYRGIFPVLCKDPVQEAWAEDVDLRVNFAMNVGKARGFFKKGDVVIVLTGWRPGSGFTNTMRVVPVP
# Assay: Activation of PKM2 assessed as ATP product formation at 57 uM by luminescent pyruvate kinase-luciferase coupled assay relative to fructose-1,6-bis-phosphate
# Outline: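 Recombinant human PKM2 (0.1 nM final) in 50 mM imidazole pH 7.2, 50 mM KCl, 7 mM MgCl2, 0.01% Tween 20, 0.05% BSA; 0.1 mM ADP, 0.5 mM PEP; 1 h at r.t., then Kinase-Glo luciferase read of ATP formed. Activation % = (c−n)/(n−i)×100 against DMSO and no-enzyme controls; 100% ≈ 2-fold over basal signal. Max response taken at 57 μM; three separate experiments.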
row,Structure (SMILES),Activity [%]
1,O=C1CN(S(=O)(=O)c2ccc3c(c2)OCCO3)CCN1S(=O)(=O)c1c(F)cccc1F,96.9
2,O=S(=O)(c1c(F)cccc1F)N1CCN(S(=O)(=O)c2c(F)cccc2F)CC1,74.3
3,O=S(=O)(c1cccc(C(F)(F)F)c1)N1CCN(S(=O)(=O)c2ccc3c(c2)OCCO3)CC1,39.3
4,CC1(C)CCc2cc(S(=O)(=O)N3CCN(S(=O)(=O)c4c(F)cccc4F)CC3)ccc2O1,119
5,COc1ccc(S(=O)(=O)N2CCN(S(=O)(=O)c3c(F)cccc3F)CC2)cc1,102
6,O=S(=O)(c1ccc2c(c1)OCCO2)N1CCN(S(=O)(=O)c2ccccn2)CC1,103
7,O=S(=O)(c1ccccc1)N1CCN(S(=O)(=O)c2ccc3c(c2)OCCO3)CC1,108

# Molecular target: T1, Pyruvate kinase PKM
# Assay: Activation of PKM1 assessed as pyruvate formation by fluorescent pyruvate kinase-lactate dehydrogenase coupled assay
row,Structure (SMILES),Activity
1,O=C1CN(S(=O)(=O)c2ccc3c(c2)OCCO3)CCN1S(=O)(=O)c1c(F)cccc1F,inactive
2,O=S(=O)(c1c(F)cccc1F)N1CCN(S(=O)(=O)c2c(F)cccc2F)CC1,inactive
3,O=S(=O)(c1cccc(C(F)(F)F)c1)N1CCN(S(=O)(=O)c2ccc3c(c2)OCCO3)CC1,inactive
4,CC1(C)CCc2cc(S(=O)(=O)N3CCN(S(=O)(=O)c4c(F)cccc4F)CC3)ccc2O1,inactive
5,O=S(=O)(c1ccc(Cl)cc1)N1CCN(S(=O)(=O)c2ccc3c(c2)OCCO3)CC1,inactive
6,COc1ccc(S(=O)(=O)N2CCN(S(=O)(=O)c3c(F)cccc3F)CC2)cc1,inactive
7,O=S(=O)(c1ccc2c(c1)OCCO2)N1CCN(S(=O)(=O)c2ccccn2)CC1,inactive
8,O=S(=O)(c1ccccc1)N1CCN(S(=O)(=O)c2ccc3c(c2)OCCO3)CC1,inactive

# Molecular target: Pyruvate kinase PKLR (Homo sapiens) (UniProt P30613)
# Assay: Activation of PKR assessed as ATP product formation by luminescent pyruvate kinase-luciferase coupled assay relative to control
# Parameters: concentration or dose not given beside the values
# Outline: as §1
row,Structure (SMILES),Activity [%]
1,O=C1CN(S(=O)(=O)c2ccc3c(c2)OCCO3)CCN1S(=O)(=O)c1c(F)cccc1F,< 30
2,O=S(=O)(c1c(F)cccc1F)N1CCN(S(=O)(=O)c2c(F)cccc2F)CC1,< 30
3,O=S(=O)(c1cccc(C(F)(F)F)c1)N1CCN(S(=O)(=O)c2ccc3c(c2)OCCO3)CC1,< 30
4,CC1(C)CCc2cc(S(=O)(=O)N3CCN(S(=O)(=O)c4c(F)cccc4F)CC3)ccc2O1,< 30
5,O=S(=O)(c1ccc(Cl)cc1)N1CCN(S(=O)(=O)c2ccc3c(c2)OCCO3)CC1,< 30
6,COc1ccc(S(=O)(=O)N2CCN(S(=O)(=O)c3c(F)cccc3F)CC2)cc1,< 30
7,O=S(=O)(c1ccc2c(c1)OCCO2)N1CCN(S(=O)(=O)c2ccccn2)CC1,< 30
8,O=S(=O)(c1ccccc1)N1CCN(S(=O)(=O)c2ccc3c(c2)OCCO3)CC1,< 30

# Molecular target: T1, Pyruvate kinase PKM
# Assay: Activation of PKM1 assessed as ATP product formation by luminescent pyruvate kinase-luciferase coupled assay
# Outline: as §1
row,Structure (SMILES),Activity
1,O=C1CN(S(=O)(=O)c2ccc3c(c2)OCCO3)CCN1S(=O)(=O)c1c(F)cccc1F,inactive
2,O=S(=O)(c1c(F)cccc1F)N1CCN(S(=O)(=O)c2c(F)cccc2F)CC1,inactive
3,O=S(=O)(c1cccc(C(F)(F)F)c1)N1CCN(S(=O)(=O)c2ccc3c(c2)OCCO3)CC1,inactive
4,CC1(C)CCc2cc(S(=O)(=O)N3CCN(S(=O)(=O)c4c(F)cccc4F)CC3)ccc2O1,inactive
5,O=S(=O)(c1ccc(Cl)cc1)N1CCN(S(=O)(=O)c2ccc3c(c2)OCCO3)CC1,inactive
6,COc1ccc(S(=O)(=O)N2CCN(S(=O)(=O)c3c(F)cccc3F)CC2)cc1,inactive
7,O=S(=O)(c1ccc2c(c1)OCCO2)N1CCN(S(=O)(=O)c2ccccn2)CC1,inactive
8,O=S(=O)(c1ccccc1)N1CCN(S(=O)(=O)c2ccc3c(c2)OCCO3)CC1,inactive

# Molecular target: Pyruvate kinase PKLR (Homo sapiens) (UniProt P30613)
# Assay: Activation of PKL assessed as pyruvate formation by fluorescent pyruvate kinase-lactate dehydrogenase coupled assay relative to control
# Parameters: concentration or dose not given beside the values
row,Structure (SMILES),Activity [%]
1,O=C1CN(S(=O)(=O)c2ccc3c(c2)OCCO3)CCN1S(=O)(=O)c1c(F)cccc1F,< 30
2,O=S(=O)(c1c(F)cccc1F)N1CCN(S(=O)(=O)c2c(F)cccc2F)CC1,< 30
3,O=S(=O)(c1cccc(C(F)(F)F)c1)N1CCN(S(=O)(=O)c2ccc3c(c2)OCCO3)CC1,< 30
4,CC1(C)CCc2cc(S(=O)(=O)N3CCN(S(=O)(=O)c4c(F)cccc4F)CC3)ccc2O1,< 30
5,O=S(=O)(c1ccc(Cl)cc1)N1CCN(S(=O)(=O)c2ccc3c(c2)OCCO3)CC1,< 30
6,COc1ccc(S(=O)(=O)N2CCN(S(=O)(=O)c3c(F)cccc3F)CC2)cc1,< 30
7,O=S(=O)(c1ccc2c(c1)OCCO2)N1CCN(S(=O)(=O)c2ccccn2)CC1,< 30
8,O=S(=O)(c1ccccc1)N1CCN(S(=O)(=O)c2ccc3c(c2)OCCO3)CC1,< 30
